biological target: T1, Proteinase-activated receptor 1 (Homo sapiens, UniProt P25116); experiment: Antagonist activity at human PAR1 expressed in HEK293 cells co-expressing Galpha15 assessed as inhibition of haTRAP-induced calcium mobilization preincubated for 15 mins followed by haTRAP addition by calcium-4 dye based FLIPR assay; type: functional, cell-based; settings: not given
T1 sequence (P25116 whole entry): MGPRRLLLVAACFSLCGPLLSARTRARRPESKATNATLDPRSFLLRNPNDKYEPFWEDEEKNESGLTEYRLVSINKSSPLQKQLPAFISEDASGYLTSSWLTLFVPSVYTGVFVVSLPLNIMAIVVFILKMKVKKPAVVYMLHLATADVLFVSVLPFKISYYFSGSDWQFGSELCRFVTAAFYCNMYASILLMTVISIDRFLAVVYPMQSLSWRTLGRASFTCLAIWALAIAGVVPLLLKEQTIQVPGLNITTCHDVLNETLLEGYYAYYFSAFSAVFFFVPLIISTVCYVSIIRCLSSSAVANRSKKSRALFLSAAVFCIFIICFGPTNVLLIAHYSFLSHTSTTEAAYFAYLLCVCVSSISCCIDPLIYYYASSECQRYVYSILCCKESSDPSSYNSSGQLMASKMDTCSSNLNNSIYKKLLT

First: C[C@H]1CC[C@@H]2C(C)(C)C=CC[C@@]2(C)[C@@H]1/C=C/c1ccc(-c2cccc(F)c2)cn1
Second: CC1CC[C@@H]2[C@](C)(C=O)[C@H](O)CC[C@@]2(C)[C@@H]1/C=C/c1ccc(-c2cccc(F)c2)cn1 (single isomer, unassigned)
The IC50 of the first is higher: greater than 100 µM for the first, 1.5 µM for the second. The second is the more potent here.

C[C@]1(/C=C/c2ccc(-c3cccc(F)c3)cn2)[C@H]2CC[C@@H]3COC(=O)[C@H]3[C@]2(C)CC[C@H]1OC(N)=O and C[C@@]1(/C=C/c2ccc(-c3cccc(F)c3)cn2)[C@@H](OC(N)=O)CC[C@@]2(C)[C@@H]3C(=O)OC[C@H]3CC[C@H]12 are within 1.5-fold of each other in IC50: 21 µM for the first, 20 µM for the second.

C[C@]1(CO)[C@H]2CC[C@@]3(CO3)[C@@H](CCc3ccc(-c4cccc(F)c4)cn3)[C@]2(C)CC[C@H]1O and C[C@]1(CO)[C@H]2CC[C@@]3(CO3)[C@@H](CCc3ccc(-c4cccc(C(F)(F)F)c4)cn3)[C@]2(C)CC[C@H]1O are within 1.5-fold of each other in IC50: 14 µM for the first, 10 µM for the second.

First: COC[C@@]1(C)[C@H]2CC[C@@]3(CO3)[C@@H](/C=C/c3ccc(-c4cccc(F)c4)cn3)[C@]2(C)CC[C@H]1O
Second: C[C@]1(CN)[C@H]2CC[C@@]3(CO3)[C@@H](/C=C/c3ccc(-c4cccc(F)c4)cn3)[C@]2(C)CC[C@H]1O
The IC50 of the first is 2.8-fold lower: 8.1 µM for the first, 23 µM for the second. The first is the more potent here.

C[C@@]1(/C=C/c2ccc(-c3cccc(F)c3)cn2)[C@H]2CC[C@@H]3COC(=O)[C@H]3[C@]2(C)CC[C@H]1OS(C)(=O)=O and C[C@@]1(/C=C/c2ccc(-c3cccc(F)c3)cn2)[C@@H](OS(C)(=O)=O)CC[C@@]2(C)[C@@H]3C(=O)OC[C@H]3CC[C@H]12 cannot be ordered by IC50: greater than 100 µM for the first, greater than 100 µM for the second.

C[C@@]12CC[C@@H](O)[C@@](C)(C3SCCS3)[C@H]1CCC(C1SCCS1)[C@H]2/C=C/c1ccc(-c2cccc(F)c2)cn1 (single isomer, unassigned) and C[C@@]1(C=O)[C@H](O)CC[C@@]2(C)[C@H](/C=C/c3ccc(-c4cccc(F)c4)cn3)[C@@H](C3SCCS3)CC[C@H]12 cannot be ordered by IC50: greater than 100 µM for the first, greater than 100 µM for the second.

CO[C@@H]1CC[C@]2(C)[C@H](CC[C@@]3(CO3)[C@H]2/C=C/c2ccc(-c3cccc(F)c3)cn2)[C@]1(C)CO and CNC[C@@]1(C)[C@H]2CC[C@@]3(CO3)[C@@H](/C=C/c3ccc(-c4cccc(F)c4)cn3)[C@]2(C)CC[C@H]1O are within 1.5-fold of each other in IC50: 14 µM for the first, 17 µM for the second.

C[C@]1(C=O)[C@H](O)CC[C@@]2(C)[C@H](/C=C/c3ccc(-c4cccc(F)c4)c[n+]3[O-])[C@@]3(CC[C@H]12)CO3 and C[C@@]1(C=O)[C@H](O)CC[C@@]2(C)[C@H](/C=C/c3ccc(-c4cccc(F)c4)c[n+]3[O-])[C@@]3(CC[C@H]12)CO3 cannot be ordered by IC50: greater than 100 µM for the first, greater than 100 µM for the second.

C[C@@]1(/C=C/c2ccc(-c3cccc(F)c3)cn2)[C@H](O)CC[C@@]2(C)[C@@H]3C(=O)OC[C@H]3CC[C@H]12 and C[C@@]1(/C=C/c2ccc(-c3cccc(F)c3)cn2)[C@H]2CC[C@@H]3COC(=O)[C@H]3[C@]2(C)CC[C@@H]1O cannot be ordered by IC50: greater than 100 µM for the first, greater than 100 µM for the second.

CC1(C)OC[C@@]2(C)[C@H]3CC[C@@]4(CO4)[C@@H](/C=C/c4ccc(-c5cccc(C(F)(F)F)c5)cn4)[C@]3(C)CC[C@H]2O1 and CC1(C)OC[C@@]2(C)[C@H]3CC[C@@]4(CO4)[C@@H](/C=C/c4ccc(-c5cccc(F)c5)cn4)[C@]3(C)CC[C@H]2O1 cannot be ordered by IC50: greater than 100 µM for the first, greater than 100 µM for the second.

Going from COC(=O)[C@]1(C)[C@H](OC(C)=O)CC[C@@]2(C)[C@H](/C=C/c3ccc(-c4cccc(F)c4)cn3)[C@@]3(CC[C@@H]21)CO3 to COC(=O)[C@]1(C)[C@H](OC(N)=O)CC[C@@]2(C)[C@H](/C=C/c3ccc(-c4cccc(F)c4)cn3)[C@@]3(CC[C@@H]21)CO3, the IC50 falls from greater than 100 µM to 8.7 µM.

CCCC(=O)O[C@@H]1CC[C@@]2(C)[C@H](/C=C/c3ccc(-c4cccc(F)c4)cn3)[C@@H](C)CC[C@@H]2C1(C)C and CC(=O)O[C@@H]1CC[C@@]2(C)[C@H](/C=C/c3ccc(-c4cccc(F)c4)cn3)C(C)CC[C@@H]2C1(C)C (single isomer, unassigned) cannot be ordered by IC50: greater than 100 µM for the first, greater than 100 µM for the second.

Going from C[C@]1(/C=C/c2ccc(-c3cccc(F)c3)cn2)[C@H]2CC[C@@H]3COC(=O)[C@H]3[C@]2(C)CC[C@@H]1O to C[C@]1(/C=C/c2ccc(-c3cccc(F)c3)cn2)[C@H](O)CC[C@@]2(C)[C@@H]3C(=O)OC[C@H]3CC[C@H]12, the IC50 rises from 19 µM to greater than 100 µM. The first is the more potent here.

Going from CC1CC[C@@H]2C(C)(C)[C@H](OC(N)=O)CC[C@@]2(C)[C@@H]1/C=C/c1ccc(-c2cccc(F)c2)cn1 (single isomer, unassigned) to CCOC(=O)O[C@@H]1CC[C@@]2(C)[C@H](/C=C/c3ccc(-c4cccc(F)c4)cn3)[C@@H](C)CC[C@@H]2C1(C)C, the IC50 rises from 32 µM to greater than 100 µM.

First: CC1CC[C@@H]2C(C)(C)[C@H](OS(C)(=O)=O)CC[C@@]2(C)[C@@H]1/C=C/c1ccc(-c2cccc(F)c2)cn1 (single isomer, unassigned)
Second: CC(=O)O[C@@H]1CC[C@@]2(C)[C@@H]3C(=O)OC[C@H]3CC[C@@H]2[C@]1(C)/C=C/c1ccc(-c2cccc(F)c2)cn1
The IC50 of the first is lower: 87 µM for the first, greater than 100 µM for the second. The first is the more potent here.

CC(=O)O[C@@H]1CC[C@@]2(C)[C@@H]3C(=O)OC[C@H]3CC[C@@H]2[C@@]1(C)/C=C/c1ccc(-c2cccc(F)c2)cn1 and CC(=O)O[C@H]1CC[C@@]2(C)[C@@H]3C(=O)OC[C@H]3CC[C@@H]2[C@]1(C)/C=C/c1ccc(-c2cccc(F)c2)cn1 cannot be ordered by IC50: greater than 100 µM for the first, greater than 100 µM for the second.

First: C[C@]1(/C=C/c2ccc(-c3cccc(F)c3)cn2)[C@@H](OC(N)=O)CC[C@@]2(C)[C@@H]3C(=O)OC[C@H]3CC[C@H]12
Second: C[C@@]1(/C=C/c2ccc(-c3cccc(F)c3)cn2)[C@H]2CC[C@@H]3COC(=O)[C@H]3[C@]2(C)CC[C@H]1OC(N)=O
The IC50 of the first is higher: greater than 100 µM for the first, 12 µM for the second. The second is the more potent here.

CCCC(=O)O[C@@H]1CC[C@@]2(C)[C@@H]3C(=O)OC[C@H]3CC[C@@H]2[C@@]1(C)/C=C/c1ccc(-c2cccc(F)c2)cn1 and CCCC(=O)O[C@H]1CC[C@@]2(C)[C@@H]3C(=O)OC[C@H]3CC[C@@H]2[C@]1(C)/C=C/c1ccc(-c2cccc(F)c2)cn1 cannot be ordered by IC50: greater than 100 µM for the first, greater than 100 µM for the second.

First: CCCC(=O)O[C@@H]1CC[C@@]2(C)[C@H](/C=C/c3ccc(-c4cccc(F)c4)cn3)[C@@]3(CC[C@@H]2[C@]1(C)C(=O)OC)CO3
Second: C[C@@]12CC[C@@H](O)[C@@](C)(C(=O)O)[C@H]1CC[C@@]1(CO1)[C@H]2/C=C/c1ccc(-c2cccc(F)c2)cn1
The IC50 of the first is higher: greater than 100 µM for the first, 29 µM for the second. The second is the more potent here.

Compared with C[C@]1(CO)[C@H]2CC[C@](C)(O)[C@@H](/C=C/c3ccc(-c4cccc(F)c4)cn3)[C@]2(C)CC[C@H]1O, C[C@]1(CO)[C@H]2CC[C@@]3(CO3)[C@@H](/C=C/c3ccc(-c4cccc(C(F)(F)F)c4)cn3)[C@]2(C)CC[C@H]1O is 5.8-fold lower in IC50: 55 µM for the first, 9.5 µM for the second. The second is the more potent here.

For C[C@@]1(C=O)[C@H](O)CC[C@@]2(C)[C@H](/C=C/c3ccc(-c4cccc(F)c4)cn3)[C@@]3(CC[C@H]12)CO3, the IC50 was 3 µM.

system: Plasma; experiment: Stability in Wistar rat assessed as parent compound level in plasma at 10 mg/kg, po administered as single dose measured at 3 hrs post dose by LC-HRMS analysis; type: ADME, organism-based; settings: in vivo
How it was run: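 Rats dosed orally at 10 mg/kg or 5 mg/kg. Plasma taken at 3.0 h after dosing. Parent and metabolites detected by extracted ion chromatograms.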

With C[C@@]1(C=O)[C@H](O)CC[C@@]2(C)[C@H](/C=C/c3ccc(-c4cccc(F)c4)cn3)[C@@]3(CC[C@H]12)CO3 the Stability was “Unstable”.
